# RanGTP-Impb inh: inhibitors of RanGTP-importin-beta interaction, primary screen, biochemical, FRET, CFP-Ran, YFP-importin-beta, homogeneous | cell-free CFP-Ran/YFP-importin-beta FRET ratio | inhibition, % (no concentration beside the values) | 1.1% of 300,000 active | AID 2216;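 active = more than half of the replicate wells show a fall in the fluorescence ratio signal beyond about 16%, limit read from the data, passing the limit was not always enough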
# Hck Nef HTS: inhibitors of human Hck kinase activated by Nef; P08631; Recombinant Hck-YEEI plus Nef, Z-Lyte FRET kinase assay; inhibition, % at 20 µM; 0.68% of 220,000 active;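 active = Hck-Nef kinase inhibition above about 50%, limit read from the data; inactive = inhibition below that limit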
# Runt-SMMHC FRET: blocks binding of human RUNX1 Runt domain to CBFb-SMMHC. Cerulean-Runt/Venus-CBFb-SMMHC FRET ratio 530/480, 1 h. inhibition, % at 20 µM. 0.74% of 220,000 active;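 active = mean inhibition across duplicate retests at 20 µM reaching about 50%, limit read from the data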;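 also: inhibitors lower the FRET ratio by blocking Runt binding to CBFb-SMMHC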
# Target sequence (Q01196 whole entry, looked up, the tested form may be a part): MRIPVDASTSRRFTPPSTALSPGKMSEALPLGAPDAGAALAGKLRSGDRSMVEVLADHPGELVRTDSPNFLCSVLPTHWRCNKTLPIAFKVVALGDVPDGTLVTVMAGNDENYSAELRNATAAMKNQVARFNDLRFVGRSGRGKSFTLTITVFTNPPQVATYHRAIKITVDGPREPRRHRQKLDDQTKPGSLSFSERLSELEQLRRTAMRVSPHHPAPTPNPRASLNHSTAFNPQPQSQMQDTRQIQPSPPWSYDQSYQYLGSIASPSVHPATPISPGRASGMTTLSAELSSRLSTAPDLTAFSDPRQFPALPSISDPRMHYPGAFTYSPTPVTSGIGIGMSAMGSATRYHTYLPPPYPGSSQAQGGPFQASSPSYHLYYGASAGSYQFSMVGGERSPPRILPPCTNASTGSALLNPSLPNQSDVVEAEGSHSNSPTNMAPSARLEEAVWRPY
# Target sequence (Q13951 whole entry, looked up, the tested form may be a part): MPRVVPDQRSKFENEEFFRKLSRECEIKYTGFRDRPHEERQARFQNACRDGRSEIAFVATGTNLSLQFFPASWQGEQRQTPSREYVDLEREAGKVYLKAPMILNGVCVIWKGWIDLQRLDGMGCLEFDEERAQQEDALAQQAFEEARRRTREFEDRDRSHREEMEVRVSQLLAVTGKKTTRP
# Runt-CBFb FRET: Runt domain-CBFb interaction inhibition; Q01196+Q13951; Cerulean-Runt/Venus-CBFb FRET ratio 530/480, 1 h; inhibition, % at 20 µM; 0.46% of 220,000 active;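 active = inhibition over about 50% at 20 µM in the single-dose screen, limit read from the data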
#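 Reagent – Venus-CBFb binding partner, 100 nM · Assay system – Cerulean-tagged RUNX1 Runt domain (FRET donor) fusion protein · Input – 100 nM per protein · Incubation – two 1 h room-temperature incubations shielded from light · Measured by – FRET fluorescence · Medium – Tris buffer pH 7.5 with salts and BSA · Benchmarks – unlabeled CBFb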
# Numbers stand for hits; i = inactive; ? = inconclusive; nt = no result shown; + = active, no number. Compounds with a hit are over-represented: about 1.9% of the library has one in this group of screens.
SMILES,RanGTP-Impb inh,Hck Nef HTS,Runt-SMMHC FRET,Runt-CBFb FRET
CCCn1nc(NC(=O)c2ccccn2)c2cc3cc(C)ccc3nc21,103,i,94,i
C1=C(c2ccccc2)Nc2ccccc2N=C1c1ccccc1,i,i,i,i
O=C(O)[C@H]1CCCC[C@H]1C(=O)Nc1ccc(S(=O)(=O)N2CCOCC2)cc1,17,nt,nt,nt
CCCCN=C1CC(C)(C)CC(=O)/C1=C(/O)CCC,i,i,i,i
Cc1ccc(-n2sc3ccccc3c2=O)cc1,i,i,52,i
O=S(=O)(O)c1cc(O)c2c(O)c(N=Nc3cc(Cl)ccc3O)c(S(=O)(=O)O)cc2c1,56.8,nt,nt,nt
O=c1c2ccccc2n(CC(O)CN2CCCCC2)c2ccccc12 (stereo unspecified),96,154,81,61
Cc1ccc(NC(=O)Cn2nc(-c3ccccc3)nc2-c2ccccc2)c(C)c1,i,i,i,i
CCCN(CC(=O)Nc1ccccc1C)C(=O)c1ccc(NC2CC2)c([N+](=O)[O-])c1,i,nt,nt,nt
CCCn1nc(NC(=O)c2ccco2)c2cc3ccc(C)cc3nc21,57,nt,i,i
O=C1NC2=C(C(=O)CCC2)C(c2ccccc2Cl)N1 (stereo unspecified),i,nt,nt,nt
CC1CCC2(CC1)NC(=O)N(Cc1cccc(C(F)(F)F)c1)C2=O (stereo unspecified),i,i,i,i
COc1nc(N)c(S(=O)(=O)c2ccccc2)cc1C#N,i,i,99,i
Cc1ccc(S(=O)(=O)c2cc3c(=O)n4cccc(C)c4nc3n(Cc3ccncc3)c2=N)cc1,112.4,nt,nt,nt
O=C(Nc1ccc2c(c1)OCO2)c1ccc(S(=O)(=O)NCC2CCCO2)cc1 (stereo unspecified),i,i,i,i
CC(C)CC1NC(=S)N(C2CCCCC2)C1=O (stereo unspecified),i,i,i,i
O=c1cc(CN2CCc3ccccc32)c2ccc(O)cc2o1,43,i,i,i
Cc1ccc(C)c(OCCn2cc(/C=C(\C#N)C(=O)NCc3ccco3)c3ccccc32)c1,i,i,63,i
Cc1ccnc(NC(=O)c2cccc(NC(=O)c3ccccc3C)c2)c1,i,nt,nt,nt
N=c1c(S(=O)(=O)c2ccc(Br)cc2)cc2c(=O)n3ccccc3nc2n1Cc1ccccc1,i,nt,nt,nt
O=S(=O)(c1cccc2nsnc12)N1CCCCC1,i,nt,nt,nt
CN1CCN(C(=O)/C=C/c2c(F)cccc2Cl)CC1,i,nt,nt,nt
N#Cc1c(NC(=S)NC(=O)c2ccccc2)sc2c1CCN(CCc1ccccc1)C2,157,i,82,i
CCOc1cc(C2C3=C(CC(C)(C)CC3=O)Nc3n[nH]c(C)c32)ccc1O (stereo unspecified),i,i,i,i
c1ccc(-c2nnc(SCC3CCCO3)nc2-c2ccccc2)cc1 (stereo unspecified),26,i,i,i
SMILES,RanGTP-Impb inh,Hck Nef HTS,Runt-SMMHC FRET,Runt-CBFb FRET
O=C(Nc1cnn(Cc2ccccc2)c1)c1cc2nc(-c3ccco3)cc(C(F)(F)F)n2n1,17.0,i,i,i
COc1ccc(C2C(C#N)=C(N)OC3=C2C(=O)CC(C)(C)C3)cc1OC (stereo unspecified),i,i,i,i
CCN1CCc2nc(SCC(=O)Nc3ccc(OC)cc3)c(C#N)cc2C1,?,i,94,i
CC(=O)NS(=O)(=O)c1ccc(N2C(=O)c3ccccc3C2=O)cc1,20,i,i,i
Cc1ccc(S(=O)(=O)Nc2ccccc2C(=O)N2CCCCC2C)c(C)c1NS(C)(=O)=O (stereo unspecified),i,nt,nt,nt
Oc1c(CN2CCN(c3ccccn3)CC2)cc(Cl)c2cccnc12,23.9,i,i,i
Cc1nn(C)cc1NC(=O)c1cc2nc(-c3ccco3)cc(C(F)(F)F)n2n1,i,i,i,i
CCN(CC)c1ccc2c(C)c(CO)c(=O)oc2c1,132,+,86,i
Cc1ccc2c(c1)N(Cc1cccc(C#N)c1)C=NS2(=O)=O,i,nt,nt,nt
CCn1c(-c2ccccc2)csc1=Nc1ccc(O)cc1,i,i,i,i
COCc1cc(C)nc(OCC(=O)N/N=C/c2ccco2)c1C#N,i,i,i,i
Cc1noc(C)c1COC(=O)C(c1ccccc1)c1ccccc1,i,i,i,i
COc1ccc(C=O)cc1CN1CCCN(Cc2ccccc2F)S1(=O)=O,i,nt,nt,nt
CCOC(=O)c1cc2c(=O)n3ccccc3nc2n(CCOC)c1=NC(=O)c1c(-c2c(F)cccc2Cl)noc1C,nt,i,86.3,68.3
CN1CCc2c(sc(NC(=O)c3ccc(S(=O)(=O)N4CCCCCC4)cc3)c2C(N)=O)C1,58,nt,nt,nt
CNc1ccc(Br)cc(C(=O)/C=C/c2cccc(OC)c2OC)c1=O,i,i,i,i
CCN(CC)c1ccc(C(=O)OCc2cc(=O)oc3cc(O)ccc23)cc1,i,i,119,50
COCCCn1c(SCc2cc(=O)[nH]c3ccccc23)nnc1-c1ccco1,i,i,i,i
CCN1CCc2c(sc(N)c2C(N)=O)C1,101.2,i,i,90.2
COc1ccc(OC)c(NC(=O)CCN2CCN(c3ccccc3OC)CC2)c1,i,nt,nt,nt
NC(=O)C1CCN(C(=O)Cc2ccsc2)CC1,i,nt,nt,nt
CCOC(=O)CN1C(=O)C2Cc3ccccc3CN2C1=S (stereo unspecified),i,i,i,i
O=C(Cn1cc([N+](=O)[O-])cn1)Nc1ccn(Cc2c(F)c(F)c(F)c(F)c2F)n1,i,i,i,i
Cc1ccc(CNc2ccc3c(c2)ncn3C(C)(C)C)cc1,36,i,i,i
CCCn1nc(NC(=O)COC)c2cc3cc(C)ccc3nc21,23,nt,nt,nt
SMILES,RanGTP-Impb inh,Hck Nef HTS,Runt-SMMHC FRET,Runt-CBFb FRET
CCOc1cc(/C=C(/C#N)c2nc3ccccc3[nH]2)ccc1OCc1ccc(C(=O)O)o1,i,64.2,i,i
Cc1cc(/C=N/N2CCN(C)CC2)c(C)n1-c1ccc(Cl)cc1,i,i,i,i
Cc1ccc2nc(NCCC(=O)O)nc(-c3ccccc3)c2c1,i,i,90,i
CC(C)N1CCc2c(sc(NC(=O)c3ccc(S(=O)(=O)N(C)CC4CCCO4)cc3)c2C(N)=O)C1 (stereo unspecified),72,nt,nt,nt
Nc1cccc2c1C(=O)N(C(=O)c1ccco1)C2=O,26,i,84,i
Cc1cc2oc(C(=O)Nc3ccc(S(=O)(=O)Nc4nccs4)cc3)cc(=O)c2cc1Cl,i,i,i,i
O=S(=O)(c1ccccc1)N1N=C(c2cccs2)CC1c1ccc(F)cc1 (stereo unspecified),i,i,i,i
Cc1csc(SCC(=O)O)n1,i,i,i,114
Cc1c(N2C(=O)c3ccccc3C2(O)c2ccccc2)c(=O)n(-c2ccccc2)n1C (stereo unspecified),i,i,i,i
Nc1cccc2c1C(=O)N(C(=O)c1cccc(S(=O)(=O)N3CCCCCC3)c1)C2=O,19,i,62,i
Cc1ccc(S(=O)(=O)N[C@H](C(=O)Oc2ccc3c(C(F)(F)F)cc(=O)oc3c2)c2ccccc2)cc1,33,i,78,i
COc1nc(N)c(S(=O)(=O)c2ccccc2C)cc1C#N,i,i,60,i
N#CC1=C(N)N2C(=C(C#N)C13CCN(Cc1ccccc1)CC3)Nc1ccccc12,34,i,i,i
